{"data": "Assay results from different studies", "target": "cAMP-dependent protein kinase catalytic subunit PRKX (PRKX, Homo sapiens, UniProt P51817)", "Residues used in one study (P51817 1-358)": "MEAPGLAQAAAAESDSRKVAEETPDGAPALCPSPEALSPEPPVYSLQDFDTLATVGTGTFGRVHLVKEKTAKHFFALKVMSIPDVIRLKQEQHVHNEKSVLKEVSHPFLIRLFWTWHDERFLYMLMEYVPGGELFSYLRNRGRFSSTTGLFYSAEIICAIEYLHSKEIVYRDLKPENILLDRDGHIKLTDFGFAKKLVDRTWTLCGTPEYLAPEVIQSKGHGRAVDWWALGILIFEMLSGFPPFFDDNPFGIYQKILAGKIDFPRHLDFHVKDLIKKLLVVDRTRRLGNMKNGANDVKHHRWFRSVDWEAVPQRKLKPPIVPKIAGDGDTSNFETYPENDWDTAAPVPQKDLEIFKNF"}
{"Structure (SMILES)": "Cc1ccc(NC(=O)c2ccc(C)c(C(F)(F)F)c2)cc1C#Cc1nn(C2CCC(O)CC2)c2ncnc(N)c12 (centres unmarked)", "observed": "cell-free assay", "concentration": "10 µM", "endpoint": "remaining signal", "value": "105%"}
{"Structure (SMILES)": "N#Cc1ccc(Nc2ccc3[nH]c(=O)[nH]c3c2)c(Cl)c1", "observed": "cell-free assay", "method": "competition with immobilised ligand", "concentration": "1 µM", "endpoint": "remaining binding", "value": "100%"}
{"Structure (SMILES)": "CCCOc1ccc(OC)c(F)c1C(=O)c1ccc(C(=O)N[C@@H]2CNC[C@H]2NC(=O)c2ccc3[nH]ncc3c2)cc1", "observed": "enzyme activity", "mode": "inhibitor", "concentration": "0.5 µM", "endpoint": "remaining activity", "value": "5%"}
{"Structure (SMILES)": "N#CCCc1ccc2c(c1)-c1[nH]c3ccc([N+](=O)[O-])cc3c1CC(=O)N2", "observed": "cell-free assay", "concentration": "0.5 µM", "endpoint": "remaining signal", "value": "78.4%"}
{"Structure (SMILES)": "CC1=C(C#N)C(c2ccc3c(c2)c(NC(=O)c2ccccc2C)nn3C)C(C#N)=C(C)N1", "observed": "cell-free assay", "method": "competition with immobilised ligand", "concentration": "1 µM", "endpoint": "remaining binding", "value": "76%"}
{"Structure (SMILES)": "CCOc1cc(-c2nncn2C)ccc1Nc1ncc2cc(C)nc(NCC(C)(C)C)c2n1", "observed": "enzyme activity", "mode": "inhibitor", "method": "FRET", "concentration": "1 µM", "endpoint": "inhibition", "value": "< 15%"}
{"Structure (SMILES)": "CN1CC(Oc2cnc(C#N)cc2-c2ccn3nc(NC(=O)C4CC4)cc3c2)C1", "observed": "enzyme activity", "mode": "inhibitor", "concentration": "1 µM", "endpoint": "inhibition", "value": "5%"}
{"Structure (SMILES)": "CNC(=O)c1ccc(Nc2ncc(C(F)(F)F)c(NCc3nccnc3N(C)S(C)(=O)=O)n2)cc1", "observed": "cell-free assay", "method": "competition with immobilised ligand", "concentration": "0.1 µM", "endpoint": "remaining binding", "value": "95%"}
{"Structure (SMILES)": "CCN(CC)CCNC(=O)c1c(C)[nH]c(/C=C2\\C(=O)Nc3ccc(F)cc32)c1C", "observed": "enzyme activity", "mode": "inhibitor", "concentration": "0.3 µM", "endpoint": "inhibition", "value": "1%"}
{"Structure (SMILES)": "Cn1cnc(Br)c1C1=CN(c2ncnc3[nH]cnc23)CCS1", "observed": "enzyme activity", "mode": "inhibitor", "method": "radiometric", "concentration": "50 nM", "endpoint": "inhibition", "value": "17.6%"}
{"Structure (SMILES)": "CO[C@@H](C)c1c(Nc2ccc([C@H](N(C)C(=O)C3CCS(=O)(=O)CC3)C(F)(F)F)cc2)cnc2cc(Cl)nn12", "observed": "cell-free assay", "method": "competition with immobilised ligand", "concentration": "1 µM", "endpoint": "remaining binding", "value": "88%"}
{"Structure (SMILES)": "CCN(CC)c1ccc(C2=NNC(=O)CC2C)cc1[N+](=O)[O-] (centres unmarked)", "observed": "enzyme activity", "mode": "inhibitor", "concentration": "10 µM", "endpoint": "remaining activity", "value": "91%"}
{"Structure (SMILES)": "O=C1NC(c2ccccn2)Sc2ccccc21 (centres unmarked)", "observed": "cell-free assay", "method": "competition with immobilised ligand", "concentration": "1 µM", "endpoint": "remaining binding", "value": "100%"}
{"Structure (SMILES)": "COc1cc2ncnc(Nc3ccc(Oc4ccccc4)c(C)c3C)c2cc1OC", "observed": "enzyme activity", "mode": "inhibitor", "concentration": "1 µM", "endpoint": "inhibition", "value": "-12%"}
{"Structure (SMILES)": "Cc1cnc(NC2CCOCC2)nc1-n1cnc(C(=O)NC(CN)c2cc(F)cc(Cl)c2)c1 (centres unmarked)", "observed": "enzyme activity", "mode": "inhibitor", "method": "radiometric", "concentration": "1 µM", "endpoint": "remaining activity", "value": "24%"}
{"Structure (SMILES)": "Cc1ccc(C(=O)NCc2ccsc2)cc1C#Cc1cn(C(C)C)c2ncnc(N)c12", "observed": "enzyme activity", "mode": "inhibitor", "concentration": "1 µM", "endpoint": "activity vs control", "value": "110%"}
{"Structure (SMILES)": "O=C(Nc1cnn(-c2csc(C(=O)NC3COC3)c2)c1)Nc1c(F)cccc1Cl", "observed": "enzyme activity", "mode": "inhibitor", "concentration": "5 µM", "endpoint": "remaining activity", "value": "91.5%"}
{"Structure (SMILES)": "NS(=O)(=O)c1cc(NC(=O)C2(c3ccccc3Cl)CC2)ccc1Oc1cccc(Cl)c1", "observed": "cell-free assay", "method": "competition with immobilised ligand", "concentration": "1 µM", "endpoint": "remaining binding", "value": "77%"}
{"Structure (SMILES)": "CC/C(=N\\NC(=O)NCc1cccc(O)c1)c1ccc(O)c(C)c1O", "observed": "enzyme activity", "mode": "inhibitor", "concentration": "0.1 µM", "endpoint": "inhibition", "value": "81.9%"}
{"Structure (SMILES)": "CNCc1ccccc1-c1csc([C@@H](C)Nc2nc(C)nc3cc(OC)c(OC)cc23)c1", "observed": "cell-free assay", "method": "competition with immobilised ligand", "concentration": "1 µM", "endpoint": "remaining binding", "value": "67%"}
{"Structure (SMILES)": "CNC(=O)c1cc(Oc2ccc(NC(=O)Nc3ccc(Cl)c(C(F)(F)F)c3)cc2)ccn1", "observed": "enzyme activity", "mode": "inhibitor", "concentration": "10 µM", "endpoint": "inhibition", "value": "48%"}
{"Structure (SMILES)": "Cc1ccc(NC(=O)c2ccc(CN3CCN(C)CC3)cc2)cc1Nc1nc(-c2cccnc2)cs1", "observed": "cell-free assay", "concentration": "0.5 µM", "endpoint": "remaining signal", "value": "99.5%"}
{"Structure (SMILES)": "CC(C)(C)c1nc(-c2cccc(NS(=O)(=O)c3c(F)cccc3F)c2F)c(-c2ccnc(N)n2)s1", "observed": "enzyme activity", "mode": "inhibitor", "method": "radiometric", "concentration": "1 µM", "endpoint": "remaining activity", "value": "77%"}
{"Structure (SMILES)": "Cc1ccc(Nc2nccc(N(C)c3ccc4c(C)n(C)nc4c3)n2)cc1S(N)(=O)=O", "observed": "enzyme activity", "mode": "inhibitor", "concentration": "0.3 µM", "endpoint": "inhibition", "value": "61%"}
{"Structure (SMILES)": "C[C@@H](c1cccc(C#N)c1)n1cc(Cl)cc(C(N)=O)c1=N", "observed": "cell-free assay", "method": "competition with immobilised ligand", "concentration": "1 µM", "endpoint": "remaining binding", "value": "100%"}
{"Structure (SMILES)": "CCCS(=O)(=O)Nc1ccc(F)c(C(=O)c2c[nH]c3ncc(-c4ccc(Cl)cc4)cc23)c1F", "observed": "enzyme activity", "mode": "inhibitor", "concentration": "1 µM", "endpoint": "inhibition", "value": "< 10%"}
